Values after ≈ are worked out from the molar mass of the structure shown. Active and inactive are the calls of the source. The calls are words filed in the database; no cut-off is given here.
Key:
HepG2 = experiment: Cytotoxicity against human HepG2 cells assessed as inhibition of cell growth after 72 hrs by MTT assay; type: functional, cell-based; settings: HepG2, 72 h
Outline: (§1)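 Cells grown in RPMI-1640 with 10% FBS at 37 °C under 5% CO2, seeded at 5 × 10^4 cells/mL and allowed about 24 h to attach. Medium was replaced and compound in DMSO added at final 0.016–50 μg/mL (5-fold steps), in quadruplicate, for 72 h. MTT was then given for 4 h, formazan dissolved in DMSO and OD read at 570 nm. IC50 obtained by nonlinear logistic regression.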

Salmonella typhimurium = experiment: Antibacterial activity against Salmonella typhimurium CMCC 50115 after 7 hrs by Alamar Blue assay; type: functional, organism-based; settings: Salmonella enterica subsp. enterica serovar Typhimurium
Outline: (§2)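 Strains kept in 20% glycerol at −80 °C, grown in MHB 12 h at 37 °C with shaking at 150 rpm, then adjusted to 1 × 10^5 CFU/mL in MHB. Suspension held Alamar Blue (8% v/v) and 2-fold diluted compound in DMSO (4% v/v), final 1.562–100 μg/mL, in triplicate. Incubated 7 h at 37 °C in the dark. MIC is the lowest concentration whose well stays blue.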

Escherichia coli = experiment: Antibacterial activity against Escherichia coli ATCC 8739 after 7 hrs by Alamar Blue assay; type: functional, organism-based; outline: as §2
HeLa = experiment: Cytotoxicity against human HeLa cells assessed as inhibition of cell growth after 72 hrs by MTT assay; type: functional, cell-based; outline: as §1
A549 = experiment: Cytotoxicity against human A549 cells assessed as inhibition of cell growth after 72 hrs by MTT assay; type: functional, cell-based; settings: A549, 72 h; outline: as §1
Staphylococcus aureus = experiment: Antibacterial activity against Staphylococcus aureus ATCC 6538 after 7 hrs by Alamar Blue assay; type: functional; settings: ATCC 6538, 7 h; outline: as §2
Shigella dysenteriae = experiment: Antibacterial activity against Shigella dysenteriae CMCC 51252 after 7 hrs by Alamar Blue assay; type: functional, organism-based
Bacillus cereus = experiment: Antibacterial activity against Bacillus cereus CMCC 63302 after 7 hrs by Alamar Blue assay; type: functional; settings: CMCC 63302, 7 h; outline: as §2

Structure (SMILES) | IC50 (HepG2) | MIC (Salmonella typhimurium) | MIC (Escherichia coli) | IC50 (HeLa) | IC50 (A549) | MIC (Staphylococcus aureus) | MIC (Shigella dysenteriae) | MIC (Bacillus cereus)
C=C1CC[C@H]2[C@](C)(CO)CCC[C@]2(C)[C@H]1C[C@]12O[C@H]1[C@@H](O)C(CO)=C(Cl)C2=O | 15.2 µM | inactive | inactive | 7.9 µM | 8 µM | 12.5 µg/mL (≈ 30.4 µM) | inactive | 25 µg/mL (≈ 60.8 µM)
CC(C)(O/N=C(\C(=O)N[C@@H]1C(=O)N2C(C(=O)[O-])=C(C[n+]3ccccc3)CS[C@H]12)c1csc(N)n1)C(=O)O [CEFTAZIDIME] |  |  |  |  |  | 12.5 µg/mL (≈ 22.9 µM) |  | 
C=C1CC[C@H]2[C@](C)(CO)CCC[C@]2(C)[C@H]1C[C@@]12O[C@@H]1[C@@H](O)C(CO)=CC2=O | 34.2 µM | inactive | inactive | 35.9 µM | 41.5 µM | 50 µg/mL (≈ 133 µM) | inactive | 100 µg/mL (≈ 266 µM)
NC[C@H]1O[C@H](O[C@H]2[C@H](O)[C@@H](O[C@H]3O[C@H](CO)[C@@H](O)[C@H](N)[C@H]3O)[C@H](N)C[C@@H]2N)[C@H](O)[C@@H](O)[C@@H]1O [KANAMYCIN] |  |  |  |  |  |  |  | 6.25 µg/mL (≈ 12.9 µM)
C=C1CC[C@H]2[C@](C)(CO)CCC[C@]2(C)[C@H]1C[C@]12O[C@H]1[C@@H](O)C(CO)=CC2=O | 48.5 µM | inactive | inactive | 29.3 µM | 39.8 µM | 50 µg/mL (≈ 133 µM) | inactive | 100 µg/mL (≈ 266 µM)
C=C1CC[C@H]2[C@](C)(COC(C)=O)CCC[C@]2(C)[C@H]1C[C@@]12O[C@@H]1[C@@H](O)C(CO)=CC2=O | 27.8 µM | inactive | inactive | 19.6 µM | 18 µM | 50 µg/mL (≈ 119 µM) | inactive | > 100 µg/mL
C=C1CC[C@H]2[C@](C)(COC(C)=O)CCC[C@]2(C)[C@H]1C[C@]12O[C@H]1[C@H](O)C(CO)=CC2=O | 37.8 µM | inactive | inactive | 19.2 µM | 29.4 µM | 100 µg/mL (≈ 239 µM) | inactive | > 100 µg/mL
C[C@@]1(CO)CCC[C@]2(C)[C@H]3C[C@@]45O[C@@H]4C(=O)[C@]4(CO)O[C@@H]4[C@]5(O)CC3=CC[C@@H]12 [HYMENOPSIN B] | 3.2 µM | inactive | inactive | 4.5 µM | 1.3 µM | > 100 µg/mL | inactive | > 100 µg/mL
C=C1CC[C@H]2[C@](C)(CO)CCC[C@]2(C)[C@H]1CC1=C(O)C(=O)[C@](O)(CO)[C@H](O)[C@H]1O | > 50 µM | inactive | inactive | > 50 µM | > 50 µM | > 100 µg/mL | inactive | > 100 µg/mL
COc1cccc2c1C(=O)c1c(O)c3c(c(O)c1C2=O)C[C@@](O)(C(=O)CO)C[C@@H]3O[C@H]1C[C@H](N)[C@H](O)[C@H](C)O1 [DOXORUBICIN] |  |  |  | 0.47 µM | 0.69 µM |  |  | 
